We go through six molecules from ChEMBL document CHEMBL1142589, “Steroidal alkaloids from the bulbs of Fritillaria puqiensis” (2005).

Test [1] concerns HL-60. Description: Antitumor activity against human HL-60 cells at 0.1 uM by MTT assay. The class given is functional, cell-based. In a few lines:
(§1)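 MTT growth-inhibition assay on human A549, BGC-823, SMMC-7721 and HL-60 cancer cells. Each compound was tested at 1×10^-7, 1×10^-6 and 1×10^-5 mol/L. Percent inhibition was calculated relative to untreated cells.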
On the technique in general: Tetrazolium dyes change colour on reduction, which living cells bring about.

In test [2] the test system is A549. Kind of test: Antitumor activity against human A549 cells at 1 uM by MTT assay. Format: functional, cell-based. The gist of the method:
as §1

For test [3], the system named is Mus musculus. Kind of test: Antitussive activity in ammonia liquor-induced mouse assessed as number of cough times at 10 mg/kg, po daily for 3 consecutive days administered before ammonia liquor induction measured for 3 mins. Format: functional. The gist of the method: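 Mice were dosed for three days, with vehicle 0.5% sodium carboxymethyl cellulose at 0.2 mL/mouse; codeine 10 mg/kg served as positive control. On day 3, 2 h post-dose, each mouse was placed in a glass chamber and exposed for 5 s to 28% NH4OH aerosol nebulised by compressed air at about 400 mmHg. Coughs were counted over 3 min from spray onset; n = 10, mean ± SD.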

Test [4] relates to A549. Kind of test: Antitumor activity against human A549 cells at 0.1 uM by MTT assay. Format: functional, cell-based. The gist of the method: as §1
The subject of test [5] is Mus musculus. Description: Antitussive activity in ammonia liquor-induced mouse assessed as number of cough times at 5 mg/kg, po daily for 3 consecutive days administered before ammonia liquor induction measured for 3 mins. The class given is functional. In a few lines:
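Mice were dosed in 0.5% sodium carboxymethyl cellulose vehicle (0.2 mL/mouse). On day 3, 2 h after dosing, they were placed in a glass chamber and exposed for 5 s to 28% NH₄OH aerosol, nebulized with compressed air at about 400 mmHg. Coughs were counted over 3 min from spray start. Codeine 10 mg/kg was the positive control and vehicle the negative control. n = 10, mean ± SD.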

Test [6] relates to BGC-823. Description: Antitumor activity against human BGC-823 cells at 0.1 uM by MTT assay. Format: functional, cell-based. The gist of the method:
as §1

In test [7] the test system is SMMC-7721. Kind of test: Antitumor activity against human SMMC7721 cells at 1 uM by MTT assay. The class given is functional, cell-based. In a few lines: as §1
Test [8] relates to HL-60. Kind of test: Antitumor activity against human HL-60 cells at 1 uM by MTT assay. Format: functional, cell-based. The gist of the method: as §1
Test [9] deals with BGC-823. Kind of test: Antitumor activity against human BGC-823 cells at 1 uM by MTT assay. The class given is functional, cell-based. The gist of the method: as §1
For test [10], the system named is SMMC-7721. Kind of test: Antitumor activity against human SMMC7721 cells at 0.1 uM by MTT assay. Format: functional, cell-based. The gist of the method: as §1
The test system of test [11] is HL-60. Kind of test: Antitumor activity against human HL-60 cells at 10 uM by MTT assay. The class given is functional. In a few lines: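 HL-60 cells were tested by MTT assay at 1×10^-7, 1×10^-6 and 1×10^-5 mol/L of each compound. Percent growth inhibition was calculated relative to untreated cells.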

Calls of active or inactive are those of the source. The calls are words filed in the database; no cut-off is given here.

For `CC1=C2C[C@H]3[C@@H](C[C@@H](O)[C@H]4C[C@@H](O)CC[C@@]43C)[C@@H]2CC[C@@H]1[C@@H](C)[C@@H]1[C@H](O)C[C@@H](C)CN1C` (relative stereo) [PUQIENINE A], the result in the test with HL-60 [1], with A549 [2], with A549 [4], in the test with BGC-823 [6], in the test with SMMC-7721 [7] and in the test on HL-60 [8] was inactive. Also, the result in the test with BGC-823 [9] and with SMMC-7721 [10] was inactive. Moreover, the Activity with Mus musculus [3] was determined as 14; in the test on Mus musculus [5] it was 18.

`C[C@H]1CC[C@H]([C@@H](C)[C@H]2CC[C@H]3[C@@H]4CC(=O)[C@H]5C[C@@H](O)CC[C@]5(C)[C@H]4CC[C@]23C)NC1`: the outcome with HL-60 [1], in the test on A549 [2], with A549 [4], in the test on BGC-823 [6], in the test with SMMC-7721 [7] and with HL-60 [8] was inactive. Also, the result in the test with BGC-823 [9] and in the test on SMMC-7721 [10] was inactive. In addition, the results for the Activity in the test with Mus musculus [3], in the test with Mus musculus [5] and with HL-60 [11] were 18, 23 and 51%, respectively.

For `COc1ccc2c3c1O[C@H]1[C@@H](O)C=C[C@H]4[C@@H](C2)N(C)CC[C@@]341` [CODEINE], the Activity with Mus musculus [3] turned out to be 5.

In the case of `C[C@H]1CC[C@H]([C@@H](C)[C@H]2CC[C@H]3[C@@H]4CC(=O)[C@H]5C[C@@H](O[C@@H]6O[C@H](CO)[C@@H](O)[C@H](O)[C@H]6O)CC[C@]5(C)[C@H]4CC[C@]23C)N(C)C1` [PUQIETINONOSIDE], the result in the test with HL-60 [1], in the test with A549 [2], in the test on A549 [4], with BGC-823 [6], in the test with SMMC-7721 [7] and with HL-60 [8] was inactive. The result in the test on BGC-823 [9] and in the test on SMMC-7721 [10] was inactive. For the same molecule, the Activity in the test with Mus musculus [3] was 13; in the test with Mus musculus [5], 17.

With `C[C@@H]1CC[C@@H]([C@@H](C)[C@@H]2CC[C@H]3[C@@H]4CC(=O)[C@H]5C[C@@H](O)CC[C@]5(C)[C@H]4CC[C@]23C)N(C)C1` [PUQIETINONE], the Activity is 11 in the test on Mus musculus [3] and 17 in the test on Mus musculus [5].

As to `CC1=C2C[C@H]3[C@@H](CC(=O)[C@H]4C[C@@H](O)CC[C@@]43C)[C@@H]2CC[C@@H]1[C@@H](C)[C@@H]1[C@H](O)C[C@@H](C)CN1C` (relative stereo) [PUQIENINE B], the outcome in the test with HL-60 [1], in the test with A549 [2], in the test on A549 [4], in the test on BGC-823 [6], with SMMC-7721 [7] and in the test on HL-60 [8] was inactive. Moreover, the outcome in the test with BGC-823 [9] and in the test on SMMC-7721 [10] was inactive. Moreover, the Activity is 10 with Mus musculus [3] and 12 in the test on Mus musculus [5].
